Measured values reported in ChEMBL document CHEMBL4041548, “Ester Prodrugs of IHVR-19029 with Enhanced Oral Exposure and Prevention of Gastrointestinal Glucosidase Interaction” (ACS Med Chem Lett, 2017).

Tests used:
[1] = Apparent permeability of the compound across apical side to basolateral side in human Caco2 cells assessed as drug recovery at 5 uM measured after 2 hrs by LC-MS/MS analysis; type: ADME, cell-based; conditions: Caco-2, read-out: Drug recovery
Mus musculus [2] = assay: Prodrug activation in po dosed BALB/c mouse assessed as 3-(tert-butyl)-1-cyclohexyl-1-(6-((2R,3R,4R,5S)-3,4,5-trihydroxy-2-(hydroxymethyl)piperidin-1-yl)hexyl)urea formation measured up to 4 hrs by LC-MS/MS analysis; type: organism-based; conditions: in vivo
Summary of the method: (§1)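 Male BALB/c mice dosed with the prodrugs or the parent orally (25 or 100 mg/kg) or intravenously (5 mg/kg). The parent compound was quantified in plasma and PK parameters were derived from it. The first sampling point was 5 min post-dose, and prodrugs were tracked up to 4 h.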

[3] = Metabolic stability in pooled human liver microsomes assessed as parent compound remaining at 200 uM measured after 60 mins by LC-MS/MS analysis; type: ADME, microsome; conditions: liver microsomes, read-out: Stability
Summary of the method: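 Prodrugs or parent incubated in pooled human or mouse liver microsomes for up to 60 min, with or without cofactor. Percent remaining and percent conversion to the parent were measured.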

[4] = Metabolic stability in mouse plasma assessed as parent compound remaining at 5 uM measured after 2 hrs by LC-MS/MS analysis; type: ADME, cell-free; conditions: read-out: Stability
Summary of the method: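 Compounds incubated in human or mouse plasma for 2 h. Percent remaining and percent conversion to the parent were determined.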

Mus musculus [5] = assay: Prodrug activation in BALB/c mouse assessed as 3-(tert-butyl)-1-cyclohexyl-1-(6-((2R,3R,4R,5S)-3,4,5-trihydroxy-2-(hydroxymethyl)piperidin-1-yl)hexyl)urea Cmax at 25 mg/kg, po administered as single dose by LC-MS/MS analysis; type: organism-based; set-up: dose 25 mg/kg, route oral; conditions: in vivo; summary of the method: as §1
Mus musculus [6] = assay: Prodrug activation in BALB/c mouse assessed as 3-(tert-butyl)-1-cyclohexyl-1-(6-((2R,3R,4R,5S)-3,4,5-trihydroxy-2-(hydroxymethyl)piperidin-1-yl)hexyl)urea AUC(0 to infinity) at 5 mg/kg, iv as bolus administration by LC-MS/MS analysis; type: organism-based; set-up: dose 5 mg/kg, route intravenous, time infinity; conditions: in vivo
Mus musculus [7] = assay: Prodrug activation in BALB/c mouse assessed as 3-(tert-butyl)-1-cyclohexyl-1-(6-((2R,3R,4R,5S)-3,4,5-trihydroxy-2-(hydroxymethyl)piperidin-1-yl)hexyl)urea AUC(0 to infinity) at 100 mg/kg, po administered as single dose by LC-MS/MS analysis; type: organism-based; set-up: dose 100 mg/kg, route oral, time infinity; conditions: in vivo
[8] = Prodrug activation in simulated intestinal fluid assessed as 3-(tert-butyl)-1-cyclohexyl-1-(6-((2R,3R,4R,5S)-3,4,5-trihydroxy-2-(hydroxymethyl)piperidin-1-yl)hexyl)urea formation at 5 uM measured after 4 hrs by LC-MS/MS analysis
Summary of the method: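 Chemical stability assessed by incubation in simulated gastric fluid and simulated intestinal fluid; percent of compound remaining was measured.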

Mus musculus [9] = assay: Prodrug activation in po dosed BALB/c mouse assessed as 3-(tert-butyl)-1-cyclohexyl-1-(6-((2R,3R,4R,5S)-3,4,5-trihydroxy-2-(hydroxymethyl)piperidin-1-yl)hexyl)urea formation measured after 5 mins by LC-MS/MS analysis; type: organism-based; conditions: in vivo; summary of the method: as §1
Mus musculus [10] = assay: Prodrug activation in BALB/c mouse assessed as 3-(tert-butyl)-1-cyclohexyl-1-(6-((2R,3R,4R,5S)-3,4,5-trihydroxy-2-(hydroxymethyl)piperidin-1-yl)hexyl)urea formation at 100 mg/kg, po administered as single dose measured after 3 hrs by LC-MS/MS analysis; type: organism-based; conditions: in vivo; summary of the method: as §1

Compound | recovery at 2 h, 5 µM [1] [%] | Drug metabolism (Mus musculus [2]) | remaining at 1 h, 200 µM [3] [%] | remaining at 2 h, 5 µM [4] [%] | Cmax (Mus musculus [5]) [ng/mL] | AUC (Mus musculus [6]) [ng·mL·h] | AUC (Mus musculus [7]) [ng·mL·h] | Drug metabolism [8] [%] | Drug metabolism (Mus musculus [9]) | Drug metabolism (Mus musculus [10]) [µM]
CC(C)C(=O)OC[C@@H]1[C@@H](OC(=O)C(C)C)[C@H](OC(=O)C(C)C)[C@@H](OC(=O)C(C)C)CN1CCCCCCN(C(=O)NC(C)(C)C)C1CCCCC1 | < 60 | Metabolite_Notdetected | 2 | 0 | 104 | 569 | 362 | 0 |  | 
CC(=O)OC[C@@H]1[C@@H](OC(C)=O)[C@H](OC(C)=O)[C@@H](OC(C)=O)CN1CCCCCCN(C(=O)NC(C)(C)C)C1CCCCC1 | 9 |  | 0 | 0 | 375 | 368 | 1912 | 0 | Metabolite_Detected | 
CCCC(=O)OC[C@@H]1[C@@H](OC(=O)CCC)[C@H](OC(=O)CCC)[C@@H](OC(=O)CCC)CN1CCCCCCN(C(=O)NC(C)(C)C)C1CCCCC1 | < 60 |  | 4 | 0 | 319 | 2288 | 3884 | 0 | Metabolite_Detected | > 1
